From ChEMBL document CHEMBL1165886, “Synthesis, anticonvulsant and toxicity screening of newer pyrimidine semicarbazone derivatives” (Eur J Med Chem, 2010)
Active and inactive are the calls of the source. No cut-off for these calls is given here.

Columns and labels:
[1] = species: Mus musculus; experiment: Hepatotoxicity in Albino mouse assessed as globulin level measured per 100 mL (RVb = 0.24 +/- 0.03 g); format: toxicity, organism-based; details: in vivo
[2] = species: Mus musculus; experiment: Hepatotoxicity in Albino mouse assessed as change in alkaline phosphatase level; format: toxicity, organism-based; details: in vivo
Method in brief: (§1)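 Serum alkaline phosphatase, SGOT and SGPT levels measured in treated mice versus control; transaminases estimated by the Reitman–Frankel method. Results given as mean ± SEM.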

[3] = test system: Mus musculus; experiment: Anticonvulsant activity in ip dosed Albino mouse assessed as protection against scPTZ-induced seizure after 0.5 hrs; format: functional
Method in brief: (§2)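 Test compound given i.p. in polyethylene glycol at 30, 100 and 300 mg/kg. Pentylenetetrazole 75 mg/kg, as a 0.5% solution, injected subcutaneously in the posterior midline. Animals examined 0.5 h and 4 h after dosing. Value is the minimum dose active in half or more of the mice; dash means no activity at maximum dose.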

[4] = test system: Mus musculus; experiment: Neurotoxicity in Albino mouse assessed as minimal motor impairment at 300 mg/kg, ip after 0.5 hrs by rotarod test; format: toxicity, organism-based; parameters: dose 300 mg/kg, route intraperitoneal; details: in vivo
Method in brief: (§3)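 Mice pretrained on an accelerating rotorod, 3.2 cm diameter, rotating at 10 rpm. Test compound given i.p. in polyethylene glycol at 30, 100 and 300 mg/kg; examined at 0.5 h and 4 h. Neurotoxicity = inability to hold equilibrium on the rod for at least 1 min in each trial. Minimum dose affecting half or more of mice reported.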

[5] = species: Mus musculus; experiment: Hepatotoxicity in Albino mouse assessed as change in SGPT level; format: toxicity, organism-based; details: in vivo; method in brief: as §1
[6] = species: Mus musculus; experiment: Hepatotoxicity in Albino mouse assessed as total protein level measured per 100 mL (RVb = 1.69 +/- 0.05 g); format: toxicity, organism-based; details: in vivo
[7] = test system: Mus musculus; experiment: Anticonvulsant activity in ip dosed Albino mouse assessed as protection against maximal electric shock-induced seizure after 0.5 hrs; format: functional
Method in brief: (§4)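 Mice given test compound i.p. in polyethylene glycol at 30, 100 and 300 mg/kg; corneal electrodes delivered 50 mA, 60 Hz for 0.25 s at 0.5 h and 4.0 h after dosing. Protection scored as abolition of hind limb tonic extension.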

[8] = test system: Mus musculus; experiment: Anticonvulsant activity in ip dosed Albino mouse assessed as protection against maximal electric shock-induced seizure after 4 hrs; format: functional; method in brief: as §4
[9] = species: Mus musculus; experiment: Hepatotoxicity in Albino mouse assessed as change in SGOT level; format: toxicity, organism-based; details: in vivo; method in brief: as §1
[10] = test system: Mus musculus; experiment: Neurotoxicity in Albino mouse assessed as minimal motor impairment at 300 mg/kg, ip after 4 hrs by rotarod test; format: toxicity, organism-based; parameters: dose 300 mg/kg, route intraperitoneal; details: in vivo; method in brief: as §3
[11] = test system: Mus musculus; experiment: Anticonvulsant activity in ip dosed Albino mouse assessed as protection against scPTZ-induced seizure after 4 hrs; format: functional; method in brief: as §2
[12] = species: Mus musculus; experiment: Hepatotoxicity in Albino mouse assessed as albumin level measured per 100 mL (RVb =1.45 +/- 0.06 g); format: toxicity, organism-based; details: in vivo
[13] = test system: Mus musculus; experiment: Anticonvulsant activity in Albino mouse assessed as protection against scPTZ-induced seizure at 300 mg/kg, ip after 0.5 hrs; format: functional, organism-based; parameters: dose 300 mg/kg; method in brief: as §2
[14] = test system: Mus musculus; experiment: Anticonvulsant activity in Albino mouse assessed as protection against scPTZ-induced seizure at 300 mg/kg, ip after 4 hrs; format: functional, organism-based; parameters: dose 300 mg/kg; method in brief: as §2
[15] = test system: Mus musculus; experiment: Anticonvulsant activity in Albino mouse assessed as protection against maximal electric shock-induced seizure at 300 mg/kg, ip after 0.5 hrs; format: functional, organism-based; parameters: dose 300 mg/kg; method in brief: as §4
[16] = Neurotoxicity in ip dosed Albino mouse assessed as minimal motor impairment after 4 hrs by rotarod test; format: toxicity, organism-based; details: in vivo; method in brief: as §3
[17] = Neurotoxicity in ip dosed Albino mouse assessed as minimal motor impairment after 0.5 hrs by rotarod test; format: toxicity, organism-based; details: in vivo; method in brief: as §3
[18] = test system: Mus musculus; experiment: Anticonvulsant activity in Albino mouse assessed as protection against maximal electric shock-induced seizure at 300 mg/kg, ip after 4 hrs; format: functional, organism-based; parameters: dose 300 mg/kg; method in brief: as §4

| SMILES | ED50 [3] [mg/kg] | ED50 [7] [mg/kg] | ED50 [8] [mg/kg] | ED50 [11] [mg/kg] | Activity [13] | Activity [14] | Activity [15] | TD50 at 4 h [16] [mg/kg] | TD50 at 0.5 h [17] [mg/kg] | further results |
| --- | --- | --- | --- | --- | --- | --- | --- | --- | --- | --- |
| C/C(=N/NC(=O)Nc1nc(-c2ccc(C)cc2)cc(-c2ccc(Cl)cc2)n1)c1ccc(Cl)cc1 | 300 | 30 | 300 | 300 | – | – | – | – | – | Activity [1]: 0.19 g; Activity [2]: Non-toxic; Activity [4]: Non-toxic; Activity [5]: Non-toxic; Activity [6]: 1.71 g; Activity [9]: Non-toxic; Activity [10]: Non-toxic; Activity [12]: 1.52 g |
| C/C(=N/NC(=O)Nc1nc(-c2ccc(Cl)cc2)cc(-c2ccc([N+](=O)[O-])cc2)n1)c1ccc(C)cc1 | – | 300 | 300 | 300 | inactive | – | – | – | – | – |
| COc1ccc(-c2cc(-c3ccc(Cl)cc3)nc(NC(=O)N/N=C\c3ccccc3[N+](=O)[O-])n2)c(OC)c1 | – | – | 300 | – | inactive | inactive | inactive | – | – | – |
| O=C1NC(=O)C(c2ccccc2)(c2ccccc2)N1 [PHENYTOIN] | – | 30 | 30 | – | inactive | inactive | – | 100 | 100 | – |
| COc1ccc(-c2cc(-c3ccc(F)cc3)nc(NC(=O)N/N=C\c3ccccc3[N+](=O)[O-])n2)c(OC)c1 | – | 300 | – | 300 | inactive | – | – | – | – | Activity [18]: inactive |
| COc1ccc(-c2cc(-c3ccc(Cl)cc3)nc(NC(=O)N/N=C\c3cccc(Cl)c3)n2)cc1OC | – | 100 | 300 | 300 | inactive | – | – | 300 | 300 | – |
| COc1ccc(-c2cc(-c3ccc(Cl)cc3)nc(NC(=O)N/N=C(/C)c3ccc(C)cc3)n2)cc1 | – | 300 | – | – | inactive | inactive | – | – | – | Activity [18]: inactive |
| COc1ccc(-c2cc(-c3ccc(F)cc3)nc(NC(=O)N/N=C(/C)c3ccc(C)cc3)n2)cc1 | 300 | – | 100 | – | – | – | inactive | – | 100 | Activity [10]: Non-toxic |
| COc1ccc(/C(C)=N\NC(=O)Nc2nc(-c3ccc(Cl)cc3)cc(-c3ccc([N+](=O)[O-])cc3)n2)cc1 | – | – | 300 | – | inactive | inactive | inactive | – | – | – |
| C/C(=N/NC(=O)Nc1nc(-c2ccc(C)cc2)cc(-c2ccc(F)cc2)n1)c1ccc([N+](=O)[O-])cc1 | – | 100 | 300 | 300 | inactive | – | – | 100 | 100 | – |
| COc1ccc(-c2cc(-c3ccc(Cl)cc3)nc(NC(=O)N/N=C\c3ccc([N+](=O)[O-])cc3)n2)cc1OC | 100 | 30 | 100 | 100 | – | – | – | – | – | Activity [1]: 0.26 g; Activity [2]: Non-toxic; Activity [4]: Non-toxic; Activity [5]: Non-toxic; Activity [6]: 2 g; Activity [9]: Non-toxic; Activity [10]: Non-toxic; Activity [12]: 1.74 g |
| CCC1(C)CC(=O)NC1=O (stereo unspecified) [ETHOSUXIMIDE] | 100 | – | – | 300 | – | – | inactive | – | – | Activity [4]: Non-toxic; Activity [18]: inactive; Activity [10]: Non-toxic |
| CCC1(c2ccccc2)C(=O)NC(=O)NC1=O [PHENOBARBITAL] | – | 100 | 30 | – | inactive | inactive | – | 300 | 100 | – |
| COc1ccc(-c2cc(-c3ccc(Cl)cc3)nc(NC(=O)N/N=C(/C)c3ccccc3Cl)n2)cc1 | – | – | – | 300 | inactive | – | inactive | – | – | Activity [18]: inactive |
| COc1ccc(-c2cc(-c3ccc(Cl)cc3)nc(NC(=O)N/N=C\c3ccccc3Cl)n2)c(OC)c1 | – | – | 300 | – | inactive | inactive | inactive | – | – | – |
| C/C(=N/NC(=O)Nc1nc(-c2ccc(F)cc2)cc(-c2ccc([N+](=O)[O-])cc2)n1)c1ccc(C)cc1 | 300 | 100 | 300 | 300 | – | – | – | 300 | – | Activity [4]: Non-toxic |
| C/C(=N/NC(=O)Nc1nc(-c2ccc(C)cc2)cc(-c2ccc(Cl)cc2)n1)c1ccc([N+](=O)[O-])cc1 | 300 | 100 | 300 | 300 | – | – | – | 100 | 100 | – |
| COc1ccc(-c2cc(-c3ccc(F)cc3)nc(NC(=O)N/N=C\c3ccc([N+](=O)[O-])cc3)n2)cc1OC | 300 | 100 | 300 | – | – | inactive | – | 300 | – | Activity [4]: Non-toxic |
| C/C(=N/NC(=O)Nc1nc(-c2ccc(C)cc2)cc(-c2ccc(F)cc2)n1)c1ccc(Cl)cc1 | 100 | 30 | 100 | 300 | – | – | – | 300 | – | Activity [1]: 0.31 g; Activity [2]: Non-toxic; Activity [4]: Non-toxic; Activity [5]: Non-toxic; Activity [6]: 1.93 g; Activity [9]: Non-toxic; Activity [12]: 1.62 g |
| COc1ccc(-c2cc(-c3ccc(F)cc3)nc(NC(=O)N/N=C\c3ccccc3Cl)n2)c(OC)c1 | – | – | 300 | – | inactive | inactive | inactive | – | – | – |
| COc1ccc(-c2cc(-c3ccc(F)cc3)nc(NC(=O)N/N=C\c3cccc(Cl)c3)n2)cc1OC | – | 300 | 300 | – | inactive | inactive | – | – | – | – |
| COc1ccc(/C(C)=N\NC(=O)Nc2nc(-c3ccc(F)cc3)cc(-c3ccc([N+](=O)[O-])cc3)n2)cc1 | 100 | 100 | – | 300 | – | – | – | – | 300 | Activity [18]: inactive; Activity [10]: Non-toxic |
